Data on seven molecules can be found in ChEMBL document CHEMBL4680069, “Itaconate is a covalent inhibitor of the Mycobacterium tuberculosis isocitrate lyase” (RSC Med Chem, 2021).

pIC50, pKd: −log10 of the molar value. Calls of active or inactive are those of the source. No cut-off for these calls is given here.

The nature of assay [1]: Covalent inhibition of wild type N-terminal polyhis-tagged TEV protease cleavage site fused Mycobacterium tuberculosis ICL1 expressed in Escherichia coli BL21 (DE3) using DL-isocitrate as substrate measured after 1 hr by UV-Vis spectrophotometric analysis. The gist of the method:
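Recombinant ICL1 at 20 nM with 1 mM DL-isocitrate and 1 mM MgCl2 in 50 mM Tris pH 7.5. Includes 10 mM phenylhydrazine-HCl to trap product. Inhibitor tested at varying concentrations to give IC50. Four separate measurements; errors are standard deviations.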

The test system of assay [2] is Mycobacterium tuberculosis. The assay is described as follows: Binding affinity to wild type N-terminal polyhis-tagged TEV protease cleavage site fused Mycobacterium tuberculosis ICL1 expressed in Escherichia coli BL21 (DE3) assessed as covalent adduct formation at 1 mM measured after 1 min in presence of Mg2+ and glyoxylate by LC-MS/MS analysis relative to control.

Assay [3] deals with Mycobacterium tuberculosis. The assay is described as follows: Binding affinity to wild type N-terminal polyhis-tagged TEV protease cleavage site fused Mycobacterium tuberculosis ICL1 expressed in Escherichia coli BL21 (DE3) assessed as compound-protein covalent adduct formation at 1 mM in absence of Mg2+ by LC-MS analysis.
The nature of assay [4]: Binding affinity to wild type N-terminal polyhis-tagged TEV protease cleavage site fused Mycobacterium tuberculosis ICL1 expressed in Escherichia coli BL21 (DE3) in presence of MgCl2 by NMR binding analysis.
The nature of assay [5]: Binding affinity to wild type N-terminal polyhis-tagged TEV protease cleavage site fused Mycobacterium tuberculosis ICL1 expressed in Escherichia coli BL21 (DE3) in presence of glyoxylate by NMR binding analysis.
Assay [6] is described as follows: Binding affinity to wild type N-terminal polyhis-tagged TEV protease cleavage site fused Mycobacterium tuberculosis ICL1 expressed in Escherichia coli BL21 (DE3) in presence of Mg2+ and glyoxylate by NMR binding analysis.
Assay [7] has as its system Mycobacterium tuberculosis. The assay is described as follows: Binding affinity to recombinant Mycobacterium tuberculosis CDC1551 ICL2 (Cys215-Arg233) expressed in Escherichia coli BL21 (DE3) LOBSTR assessed as covalent adduct formation at 1 mM incubated overnight in presence of Mg2+ followed by trypsin protease digestion by tandem mass spectrometry analysis. To be noted: time 12.0 hrs.

Assay [8] deals with Mycobacterium tuberculosis. The assay is described as follows: Binding affinity to wild type N-terminal polyhis-tagged TEV protease cleavage site fused Mycobacterium tuberculosis ICL1 expressed in Escherichia coli BL21 (DE3) assessed as covalent adduct formation in presence of glyoxylate by NMR binding analysis.
Assay [9] can be described thus: Binding affinity to wild type N-terminal polyhis-tagged TEV protease cleavage site fused Mycobacterium tuberculosis ICL1 expressed in Escherichia coli BL21 (DE3) in absence of Mg2+ by NMR binding analysis.
Assay [10] concerns Mycobacterium tuberculosis. The assay is described as follows: Binding affinity to wild type N-terminal polyhis-tagged TEV protease cleavage site fused Mycobacterium tuberculosis ICL1 expressed in Escherichia coli BL21 (DE3) assessed as compound-protein covalent adduct formation by measuring molecular mass at 1 mM after 12 hrs in presence of MgCl2 by LC-MS analysis.
In assay [11] the test system is Mycobacterium tuberculosis. The assay is described as follows: Binding affinity to wild type N-terminal polyhis-tagged TEV protease cleavage site fused Mycobacterium tuberculosis ICL1 expressed in Escherichia coli BL21 (DE3) assessed as covalent adduct formation at 1 mM measured after 5 hrs in presence of Mg2+ by LC-MS/MS analysis relative to control.
Assay [12] deals with Mycobacterium tuberculosis. The assay is described as follows: Binding affinity to wild type N-terminal polyhis-tagged TEV protease cleavage site fused Mycobacterium tuberculosis ICL1 (Ala170-Lys197) expressed in Escherichia coli BL21 (DE3) assessed as covalent adduct formation at 1 mM incubated overnight in presence of Mg2+ followed by trypsin protease digestion by tandem mass spectrometry analysis. To be noted: time 12.0 hrs.

The subject of assay [13] is Mycobacterium tuberculosis. The assay is described as follows: Binding affinity to wild type N-terminal polyhis-tagged TEV protease cleavage site fused Mycobacterium tuberculosis ICL1 expressed in Escherichia coli BL21 (DE3) assessed as covalent adduct formation at 1 mM measured after 75 mins in presence of Mg2+ by LC-MS/MS analysis relative to control.

In general, pIC50 refers to −log10 of the IC50, conventionally taken in molar units. Read a high pIC50 as a low IC50. One may read the pKd as the negative decadic logarithm of the Kd, by convention in mol/L.

With `O=C(O)C/C(=C\c1ccccc1)C(=O)O`, the pIC50 in assay [1] was 2.59.

In assay [1], `O=C(O)/C=C(/CC(=O)O)C(=O)O` gave a pIC50 of 2.28.

`C=C(CC(=O)OC)C(=O)OC` had a negative logarithm of the IC50 (pIC50) in assay [1] of less than 2.00.

Molecule `C/C=C(\CC(=O)OC)C(=O)OC` had a negative-log IC50 (pIC50) in assay [1] of less than 2.00.

In assay [1], `C/C=C(\CC(=O)O)C(=O)O` gave a negative-log IC50 (pIC50) of 2.51.

`O=C(O)/C=C(\CC(=O)O)C(=O)O` [ACONITIC ACID]: the negative-log IC50 (pIC50) in assay [1] was 2.30.

`C=C(CC(=O)O)C(=O)O` [ITACONATE]: the Activity in [2] worked out at 100%; in assay [11] it was 100%; in assay [13], 50%. Moreover, the result in [3] and in assay [8] was inactive. The same molecule gave a pIC50 in [1] of 3.38. The pKd in [4] is 3.95; in assay [5], less than 3.30; in assay [6] it was 3.91; in assay [9] it was less than 3.30. Further, the outcome in assay [7], in assay [10] and in assay [12] was Active.
